Screening data from PubChem BioAssay.
PPC-1+TRAIL kill – compounds killing PPC-1 cancer cells with TRAIL present (potentiator screen, no TRAIL-free arm); cell killing (% activity), % at 4 µM or 5 µM; 220,000 tested, 0.41% active; PPC-1 cells + TRAIL, ATPLite viability luminescence;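 active = cell killing above 50% in the first pass at 4 µM, then a duplicate retest at 5 µM averaging 50% or more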;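 also: plate controls were cells with TRAIL plus DMSO for no effect and medium-only wells lacking cells for full effect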
STAT3 inh – STAT3 signaling inhibition; inhibition, % at 5.5 µM; AID 862; 190,000 tested, 0.89% active; U3A cells, IL-6 STAT3-luciferase reporter, luminescence; host cell line lacks STAT1;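 active = inhibition above the mean inhibition across all screened compounds plus 3 SD, cut at about 44% in these data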;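 also: 0% = DMSO only wells and 100% = 100 µM nifuroxazide control wells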
Hep lipid drop – modulators of hepatic lipid droplet formation | inhibition, % at 6.5 µM | 240,000 tested, 0.4% active | AML12 mouse hepatocytes, oleate lipid droplets, BODIPY imaging;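 active = lipid droplet intensity inhibited by at least 50%, with more than 500 cells counted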
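Assay system: AML12 mouse liver cells | Compound: 6.5 µM single-point dosing | Schedule: Overnight exposure | Technique: Fluorescence imaging, 20x objective, two fields per well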
STAT1 inh – STAT1 signaling inhibition; 200,000 tested, 0.35% active; inhibition, % at 5.5 µM; NIH 3T3 STAT1-luciferase reporter, IFN-gamma, luminescence;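 active = inhibition above a set limit, the mean inhibition across all tested compounds plus 3 SD, cut at about 34% in these data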;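 also: 0% = IFN-gamma with DMSO and 100% = IFN-gamma with 300 µM nifuroxazide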
Platelet DG rel – modulates dense granule release in human platelets | AID 1663 | inhibition, %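 (compounds screened at 7.5 µM in platelet-rich plasma)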 | human platelet-rich plasma, SFLLRN dense granule ATP release, luminescence | 300,000 tested, 0.22% active;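 active = mean replicate score, as percent of positive control, at or above 50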
H9c2 TAG inh – triacylglycerol accumulation inhibition; H9c2 cells, Nile Red lipid (TAG) fluorescence; cells loaded with 200 µM oleic acid; inhibition, % at 12.5 µM; 230,000 tested, 0.66% active; AID 651582;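 active = pattern-corrected inhibition of lipid staining of at least 50% with the nuclear-stain viability signal not falling by more than 50%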;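 also: 0% = DMSO wells and 100% = triacsin C control wells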
Lipid drop inh – confirmation of inhibitors of hepatic lipid droplet formation. AID 463183. shares compounds with Hep lipid drop. inhibition, % at 5.2 µM. AML12 mouse hepatocytes, BODIPY lipid droplet imaging; droplets induced with 100 µM oleic acid. 870 tested, 65% active;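 active = inhibition of lipid droplet metric at least 50%, with more than 300 cells in each of four replicates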;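 also: plate controls were DMSO with oleic acid for no effect and 5 µM Triacsin-C for full effect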
AML12 tox img – AML12 hepatocyte cytotoxicity (counter-screen) | 870 tested, 3% active | z-score at 5 µM | AML12 mouse hepatocytes, DAPI nuclear morphology cytotoxicity imaging; hits give high values; cells fed 100 µM oleate overnight | shares compounds with Hep lipid drop; in the data active = z-score above about 6.3;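 also: compound exposure lasted overnight at 37 °C before fixation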
AML12 tox ATP – AML12 hepatocyte cytotoxicity, confirmed; AML12 mouse hepatocyte viability, ATP luminescence; cells loaded with 100 µM oleic acid; cytotoxicity, % at 50 µM; shares compounds with Hep lipid drop; 530 tested, under 10 active;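 active = cytotoxicity above 50% in each of four replicates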;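 also: compound exposure lasted overnight at 37 °C before the ATP read; 0% = DMSO-treated cells and 100% = wells with no cells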
* marks the source's active call; other numbers are inactive results. Compounds with a hit are over-represented: about 1.5% of the library has one in this group of screens.

`O=C(Cc1coc2cc(O)ccc12)N1CCN(S(=O)(=O)c2ccc(Br)cc2)CC1` gave H9c2 TAG inh -14.
`Cc1sc(-c2ccccn2)nc1OC(=O)c1ccc(Cl)c(Cl)c1` gave PPC-1+TRAIL kill 2, STAT3 inh 5, STAT1 inh -6, Platelet DG rel 7 and H9c2 TAG inh 5.
CCc1nn(CC(=O)NCCCN(CC)Cc2ccccc2)c(=O)c2cc3sccc3n12 was read as PPC-1+TRAIL kill 3, STAT3 inh -3, Hep lipid drop -30, STAT1 inh -3 and Platelet DG rel -3.
Screening CCc1cc2c(=O)c(-c3nc4ccccc4n3C)c(C)oc2c(CN2CCOCC2)c1O returned PPC-1+TRAIL kill 11, STAT3 inh 6, Hep lipid drop 50*, STAT1 inh -10, Platelet DG rel 8, Lipid drop inh 88*, AML12 tox img -0.82 and AML12 tox ATP 3.
For NC(=O)CSc1nnc(Cn2cnc3ccccc32)o1 the results were PPC-1+TRAIL kill 3, STAT3 inh 7, Hep lipid drop 5, STAT1 inh 8, Platelet DG rel -3 and H9c2 TAG inh -5.
Oc1cc(Nc2ccccc2)cc2cccnc12 was read as H9c2 TAG inh 5.
Screening COc1ccc(/C=N/NC(=O)/C(=C/c2ccccc2)CCO)cc1 returned PPC-1+TRAIL kill -2, STAT3 inh -20, Hep lipid drop 6, STAT1 inh -10 and Platelet DG rel -1.
For Cc1c(C(=O)Nc2cccc([N+](=O)[O-])c2)csc1-c1ccccc1 the results were PPC-1+TRAIL kill 12, STAT3 inh -8, STAT1 inh -72 and Platelet DG rel 8.
For CCOc1ccc(CCNC(=O)CCC(=O)N2CCSc3ccccc32)cc1OCC the results were Hep lipid drop 91*, Platelet DG rel 5, Lipid drop inh 110*, AML12 tox img -0.67 and AML12 tox ATP 18.
C[C@@H]1CN([C@H](C)CO)C(=O)CCCn2nncc2CO[C@H]1CN(C)S(=O)(=O)c1cccc(F)c1 was read as H9c2 TAG inh -17.
`Cc1ccc([C@H]2C[C@H](O)[C@@H](n3cc(C4CC4)nn3)CN2Cc2cccs2)cc1` gave H9c2 TAG inh 20.
For COc1ccc(C)cc1NC(=O)CCNS(=O)(=O)c1cccc(C(F)(F)F)c1 the results were Hep lipid drop 55*, Platelet DG rel -1, Lipid drop inh 83*, AML12 tox img 0.18 and AML12 tox ATP 6.
For Cc1cc(C(c2ccc(O)cc2)c2cc(C)c(O)cc2C)c(C)cc1O the results were Hep lipid drop 56*, Platelet DG rel 6, H9c2 TAG inh -10, Lipid drop inh 21 and AML12 tox img -0.96.
Screening O=C(Nc1nc(-c2cccs2)c(-c2cccs2)s1)C1CCCC1 returned PPC-1+TRAIL kill 11, STAT3 inh -1, Hep lipid drop 54*, STAT1 inh -2, Platelet DG rel 2, Lipid drop inh 94* and AML12 tox img -0.48.
CCOC(=O)c1ccc(N2CCN(c3ccccc3F)CC2)c(NC(=O)Nc2ccccc2)c1 was read as PPC-1+TRAIL kill 31, STAT3 inh -10, Hep lipid drop 52*, STAT1 inh 6, Platelet DG rel 0, Lipid drop inh 100*, AML12 tox img -0.15 and AML12 tox ATP -5.
NC(=O)c1cccc(Nc2nc(C(N)COCc3ccccc3)cs2)n1 (stereo unspecified) was read as H9c2 TAG inh 13.
